ChEMBL document CHEMBL4270543, “Synthesis and biological evaluation of (1-aryl-1H-pyrazol-4-yl) (3,4,5-trimethoxyphenyl)methanone derivatives as tubulin inhibitors” (Eur J Med Chem, 2018)
pIC50: −log10 of the molar value. Calls of active or inactive are those of the source. No cut-off for these calls is given here.

Tests used:
[1] = test system: A549; test: Antiproliferative activity against human A549 cells after 72 hrs by MTT assay; type: functional, cell-based; details: A549, 72 h
Method in brief: (§1)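 Human tumour cells were exposed to the compound for 72 h, and growth was read by standard MTT assay. IC50 is the concentration giving 50% inhibition, taken as the average of three parallel experiments.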

[2] = test system: HT-1080; test: Antiproliferative activity against human HT1080 cells after 72 hrs by MTT assay; type: functional, cell-based; details: HT-1080, 72 h; method in brief: as §1
[3] = test system: SGC-7901; test: Antiproliferative activity against human SGC7901 cells after 72 hrs by MTT assay; type: functional, cell-based; details: SGC-7901, 72 h; method in brief: as §1
[4] = test system: L929; test: Cytotoxicity against mouse L929 cells after 72 hrs by MTT assay; type: cell-based; details: L929, 72 h
[5] = (§2) Inhibition of porcine brain tubulin polymerization preincubated for 1 min followed by GTP addition measured at 1 min time interval for 90 mins by fluorescence assay; design: species or system Sus scrofa
Method in brief: (§3)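 Run with a commercial tubulin polymerization kit following the manufacturer's protocol. Tubulin was pre-incubated for 1 min with compound (2.5, 5, 10 or 20 µM) or DMSO vehicle, then GTP was added to start polymerization. Reactions were monitored at 37 °C.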

[6] = organism: Sus scrofa; test: as §2; method in brief: as §3
[7] = target: Tubulin (Homo sapiens) (UniProt P68371+Q9H4B7+P0DPH7+P68366+Q13509+Q71U36+P04350+Q3ZCM7+P07437+P68363+Q9BQE3+Q6PEY2+Q13885+Q9BVA1+Q9BUF5); test: Inhibition of tubulin polymerization in human SGC7901 cells assessed as disruption of microtubule formation at 2 times antiproliferative IC50 after 24 hrs by DAPI staining based immunofluorescence microscopic method; type: cell-based
Method in brief: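 SGC-7901 cells were treated for 24 h at 2-fold their antiproliferative IC50. Cells were stained with anti-α-tubulin-FITC antibody and then DAPI for DNA, and the microtubule network was examined by confocal microscopy.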

[8] = test system: SGC-7901; test: Cell cycle arrest in human SGC7901 cells assessed as accumulation at G2/M phase at 27 to 108 nM after 24 hrs by propidium iodide staining based flow cytometry (reference value: 15%); type: functional
[9] = test system: SGC-7901; test: Cell cycle arrest in human SGC7901 cells assessed as accumulation at G2/M phase after 24 hrs by propidium iodide staining based flow cytometry; type: functional
Method in brief: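 SGC-7901 cells were treated for 24 h with a vehicle control run in parallel. Cell-cycle phase distribution was obtained by flow cytometry, with G2/M accumulation as the read-out.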

[10] = organism: Sus scrofa; test: Inhibition of porcine brain tubulin polymerization at 5 uM preincubated for 1 min followed by GTP addition measured at 1 min time interval for 90 mins by fluorescence assay; method in brief: as §3
[11] = organism: Sus scrofa; test: Inhibition of porcine brain tubulin polymerization at 2.5 uM preincubated for 1 min followed by GTP addition measured at 1 min time interval for 90 mins by fluorescence assay; method in brief: as §3

| Compound | pIC50 [1] | pIC50 [2] | pIC50 [3] | further results |
| --- | --- | --- | --- | --- |
| COc1cc(C(=O)c2cnn(-c3cc(C)cc(C)c3)c2N)cc(OC)c1OC | < 4.52 | < 4.52 | < 4.52 | – |
| COc1cc(C(=O)c2cnn(-c3ccc(F)cc3)c2N)cc(OC)c1OC | < 4.52 | < 4.52 | < 4.52 | – |
| COc1cc(C(=O)c2cnn(-c3ccccc3C)c2)cc(OC)c1OC | < 4.52 | < 4.52 | < 4.52 | – |
| CCc1ccc(-n2cc(C(=O)c3cc(OC)c(OC)c(OC)c3)cn2)cc1 | 4.79 | 5.51 | 5.11 | – |
| COc1ccc(-n2cc(C(=O)c3cc(OC)c(OC)c(OC)c3)cn2)cc1 | 4.73 | < 4.52 | 4.75 | – |
| COc1cc(C(=O)c2cnn(-c3ccc(C(C)C)cc3)c2N)cc(OC)c1OC | < 4.52 | < 4.52 | < 4.52 | – |
| COc1cc(C(=O)c2cnn(-c3ccc(F)cc3)c2)cc(OC)c1OC | 4.85 | 5.55 | 5.19 | – |
| COc1cc(C(=O)c2cnn(-c3cccc(Cl)c3)c2N)cc(OC)c1OC | < 4.52 | < 4.52 | < 4.52 | – |
| COc1cc(C(=O)c2cnn(-c3cccc(Br)c3)c2)cc(OC)c1OC | < 4.52 | < 4.52 | < 4.52 | – |
| COc1cc(C(=O)c2cnn(-c3ccc(C)cc3)c2)cc(OC)c1OC | 6.96 | 6.80 | 7.27 | pIC50 [4]: 4.18; pIC50 [5]: 5.04; inhibition [6]: Dose-dependent effect; inhibition [7]: Active; Activity [8]: <=68%; Activity [9]: Dose-dependent effect |
| COc1ccc(-n2ncc(C(=O)c3cc(OC)c(OC)c(OC)c3)c2N)cc1 | < 4.52 | < 4.52 | < 4.52 | – |
| COc1cc(C(=O)c2cnn(-c3cc(C)ccc3C)c2N)cc(OC)c1OC | < 4.52 | < 4.52 | < 4.52 | – |
| COc1cc(C(=O)c2cnn(-c3ccccc3Br)c2)cc(OC)c1OC | < 4.52 | < 4.52 | < 4.52 | – |
| COc1cc(C(=O)c2cnn(-c3cccc(Br)c3)c2N)cc(OC)c1OC | < 4.52 | < 4.52 | < 4.52 | – |
| COc1cc(C(=O)c2cnn(-c3ccccc3Cl)c2N)cc(OC)c1OC | < 4.52 | < 4.52 | < 4.52 | – |
| COc1cc(C(=O)c2cnn(-c3ccccc3Br)c2N)cc(OC)c1OC | < 4.52 | < 4.52 | < 4.52 | – |
| COc1cc(C(=O)c2cnn(-c3cc(C)ccc3C)c2)cc(OC)c1OC | 5.59 | 4.89 | 5.43 | – |
| COc1cc(C(=O)c2cnn(-c3cccc(Cl)c3C)c2)cc(OC)c1OC | < 4.52 | < 4.52 | < 4.52 | – |

| Compound | pIC50 [1] | pIC50 [2] | pIC50 [3] | further results |
| --- | --- | --- | --- | --- |
| COc1cc(C(=O)c2cnn(-c3ccc(Cl)cc3)c2)cc(OC)c1OC | < 4.52 | < 4.52 | < 4.52 | – |
| COc1cc(C(=O)c2cnn(-c3ccccc3C)c2N)cc(OC)c1OC | < 4.52 | < 4.52 | < 4.52 | – |
| CC(=O)O[C@H]1C(=O)[C@@]2(C)[C@H]([C@H](OC(=O)c3ccccc3)[C@]3(O)C[C@H](OC(=O)[C@H](O)[C@@H](NC(=O)c4ccccc4)c4ccccc4)C(C)=C1C3(C)C)[C@]1(OC(C)=O)CO[C@@H]1C[C@@H]2O | – | – | – | inhibition [10]: inactive |
| COc1cc(/C(=N\O)c2cnn(-c3ccc(C)cc3)c2)cc(OC)c1OC (mixture of isomers) | 6.85 | 7.05 | 7.15 | pIC50 [4]: 4.02 |
| CCc1ccc(-n2ncc(C(=O)c3cc(OC)c(OC)c(OC)c3)c2N)cc1 | < 4.52 | < 4.52 | < 4.52 | – |
| COc1cc(C(=O)c2cnn(-c3ccc(Cl)cc3)c2N)cc(OC)c1OC | < 4.52 | < 4.52 | < 4.52 | – |
| COc1cc(C(=O)c2cnn(-c3ccc(C)cc3C)c2)cc(OC)c1OC | < 4.52 | 4.65 | < 4.52 | – |
| COc1cc(C(=O)c2cnn(-c3ccccc3Cl)c2)cc(OC)c1OC | < 4.52 | < 4.52 | < 4.52 | – |
| COc1cc(C(=O)c2cnn(-c3ccc(C)cc3)c2N)cc(OC)c1OC | 4.69 | < 4.52 | 4.53 | – |
| COc1cc(C(=O)c2cnn(-c3ccccc3)c2N)cc(OC)c1OC | 4.95 | 5.30 | 4.61 | – |
| COc1cc(C(=O)c2cnn(-c3ccc(C)cc3C)c2N)cc(OC)c1OC | < 4.52 | < 4.52 | < 4.52 | – |
| COc1cc(C(=O)c2cnn(-c3ccccc3)c2)cc(OC)c1OC | 5.07 | 4.71 | < 4.52 | – |
| COc1cc(C(=O)c2cnn(-c3cc(C)cc(C)c3)c2)cc(OC)c1OC | 5.64 | 5.80 | 5.72 | – |
| COc1cc(C(=O)c2cnn(-c3ccc(C(C)C)cc3)c2)cc(OC)c1OC | < 4.52 | 4.77 | < 4.52 | – |
| COc1cc(C(=O)c2cnn(-c3cccc(Cl)c3C)c2N)cc(OC)c1OC | < 4.52 | < 4.52 | < 4.52 | – |
| COc1cc(C(=O)c2cnn(-c3cccc(Cl)c3)c2)cc(OC)c1OC | 4.69 | 5.43 | 4.78 | – |
| COc1cc(C(=O)c2csc(-c3ccccc3)n2)cc(OC)c1OC | 7.49 | 7.57 | 7.64 | pIC50 [4]: 4.68; inhibition [11]: Active; inhibition [7]: Active |
